Screens from PubChem.
In the library only some 1.9% were active in any assay of this set; here they are far more common.
PP1 inh: PP1-alpha phosphatase inhibitors, primary screen, counter-screen for PP5 inhibitor project, biochemical, fluorescence, OMFP substrate, single point; Serine/threonine-protein phosphatase PP1-alpha catalytic subunit (Homo sapiens), P62136; purified PP1alpha; inhibition, % at 6.7 µM; 320,000 compounds, 0.9% hits;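 active = inhibition above the mean inhibition of all tested compounds plus 3 SD, computed separately for each screening campaign, cut at about 15% in these data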
Target sequence (P62136 whole entry, looked up): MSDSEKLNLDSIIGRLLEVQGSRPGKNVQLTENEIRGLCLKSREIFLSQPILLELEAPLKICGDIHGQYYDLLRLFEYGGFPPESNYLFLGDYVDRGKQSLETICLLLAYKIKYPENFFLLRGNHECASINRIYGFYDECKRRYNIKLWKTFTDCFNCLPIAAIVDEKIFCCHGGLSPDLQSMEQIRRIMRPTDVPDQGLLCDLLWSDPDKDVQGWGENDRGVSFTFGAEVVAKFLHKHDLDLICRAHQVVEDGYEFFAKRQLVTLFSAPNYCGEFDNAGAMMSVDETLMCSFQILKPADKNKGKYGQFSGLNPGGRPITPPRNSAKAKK
PP5 primary: PP5 phosphatase inhibitors, primary screen, biochemical, fluorescence; inhibition, % at 6.7 µM; purified PP5c, OMFP substrate fluorescence; Serine/threonine-protein phosphatase 5 (Homo sapiens), P53041; AID 1987, 2009; 320,000 compounds, 0.18% hits;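 active = inhibition above the campaign's mean inhibition across all tested compounds plus 3 SD, cut at about 9.5% in these data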
NS3 helicase inh: inhibitors of HCV NS3 helicase, primary screen, biochemical, Cy5 molecular beacon fluorescence; Hepatitis C virus NS3 helicase; NS3 helicase DNA unwinding; inhibition, % at 10.9 µM; 290,000 compounds, 0.56% hits; AID 1800, 2009;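 active = inhibition above the mean of all tested compounds plus 3 SD, set per campaign, cut at about 35% in these data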
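System: NS3 helicase fragment of HCV / Schedule: 1 h at 25 °C / Control set: DMSO alone as 0% and 110 µM thioflavine S as 100% / Reagent: Cy5/quencher beacon DNA duplex and ATP to start / Technique: Cy5 fluorescence / Replication: singlicate / Evaluation: % inhibition of end-to-start signal ratio versus controls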
DNA FID counter: compounds displacing fluorescent DNA intercalator, primary screen, artefact control for HCV NS3 helicase inhibitor project, biochemical, FID fluorescence; AID 1845, 2009; inhibition, % at 7.9 µM; DNA fluorescent intercalator displacement; 290,000 compounds, 0.17% hits; in the data active = inhibition above about 37%;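 note: higher means more ethidium bromide displaced from hairpin DNA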
HIF act: HIF pathway transcriptional activators, primary screen, cell-based, U2OS HRE-luciferase, luminescence; 300,000 compounds, 0.32% hits; U2OS HRE-luciferase reporter; normalized: DMSO 0%, desferrioxamine 100%; activation, % at 7.5 µM (by protocol); AID 1910, 2009;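 active = mean activation of at least 10% of the iron chelator positive control signal, with at least half of replicates also reaching 10%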
PP1 confirm: PP1 phosphatase inhibitors, confirmation, biochemical, fluorescence, OMFP substrate, triplicate. purified PP1alpha. 1,900 compounds, 52% hits. shares compounds with PP1 inh. inhibition, % at 6.7 µM;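 active = mean PP1 inhibition above a set limit taken from the earlier primary screen, cut at about 15% in these data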
PP5 counter: PP5 phosphatase inhibition by PP1 hits, confirmation, counter-screen for PP1 inhibitor project, biochemical, fluorescence, triplicate. shares compounds with PP1 inh. purified PP5c, OMFP fluorescence. inhibition, % at 6.7 µM. 1,900 compounds, 4% hits. AID 2360, 2010;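 active = mean PP5 inhibition over triplicate wells above about 9.5% taken from the earlier PP1 screen, limit read from the data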
Hits are given with their value; i = inactive; ? = inconclusive; nt = no result given.

SMILES	PP1 inh	PP5 primary	NS3 helicase inh	DNA FID counter	HIF act	PP1 confirm	PP5 counter
CCCOc1ccc(C(C)=O)cc1CSc1nc(O)cc(=O)[nH]1	19	i	i	i	i	i	i
COc1cc2c(cc1OC)CN(c1nc(CN3CCCCC3)nc3sc4c(c13)CCCC4)CC2	18	i	i	i	i	i	i
O=C(O)C1C2CCC(O2)C1C(=O)Nc1ccccc1Br (stereo not given)	68.4	68.4	i	i	i	25.1	32.5
Cc1ccc(F)cc1NC(=O)C1CCCN(c2ncccn2)C1 (stereo not given)	i	i	i	i	i	nt	nt
COc1ccc(CN2C(=O)c3cccnc3C2Nc2ccc(C)cc2)cc1 (stereo not given)	i	i	i	i	i	nt	nt
NC(=O)CC(NC(=O)Cc1ccc(Cl)cc1)c1ccc(N2CCC(Cc3ccccc3)CC2)c([N+](=O)[O-])c1 (stereo not given)	22	i	i	i	i	i	i
O=C(C[n+]1cn(C(F)F)c2ccccc21)c1ccc(OC(F)F)cc1	i	i	i	i	i	nt	nt
N#C/C(=C/c1cn(-c2ccccc2)nc1-c1cccc(OCc2ccccc2)c1)C(=O)NCCCn1ccnc1	21	i	i	i	i	i	i
COc1ccc(NC(=O)NNC(=O)COc2ccc3cc(Br)ccc3c2)c(OC)c1	20	i	i	i	i	23	i
CC(C)(C)c1ccc(/C=N/Nc2ccc(C(=O)O)cc2)cc1	i	i	i	i	i	nt	nt
Cc1ccc(NC(=O)CN2C(=O)S/C(=C/c3ccncc3)C2=O)cc1	i	i	i	i	i	nt	nt
CN1CCN(CCC(=O)Nc2ccc(OCc3ccccc3)cc2)CC1	i	i	i	i	i	nt	nt
Cn1c(C(=O)NN)cc2cc(OCc3ccccc3)ccc21	i	i	nt	nt	i	nt	nt
O=C(NNC(=O)c1cc(-c2cccc(Br)c2)nc2ccccc12)c1csc(N2CCOCC2)n1	i	i	nt	nt	i	nt	nt
O=[N+]([O-])c1ccccc1/C=C/C=N/n1c(-c2ccc(Cl)cc2)n[nH]c1=S	25.4	i	i	i	i	27.5	i
CCN(CC)CCN(C(=O)c1ccc(C(=O)c2ccccc2)cc1)c1nc2cc3c(cc2s1)OCO3	i	i	i	i	i	nt	nt
Cc1ccccc1CNC(=O)CN(c1cccc([N+](=O)[O-])c1)S(C)(=O)=O	i	i	i	i	i	nt	nt
CSCC[C@H](NC(=O)[C@H]1CC[C@H](CNC(=O)[C@@H](N)Cc2ccccc2)CC1)C(=O)O	i	i	i	i	i	nt	nt
O=C(CSc1nc2ccc(NC(=O)CSc3nnnn3Cc3ccccc3)cc2s1)Nc1ccccc1	22	i	i	i	i	i	i
Cc1ccc(N2CC(C(=O)OCC(=O)NNC(=O)c3ccccc3)CC2=O)cc1 (stereo not given)	35	i	nt	nt	i	i	i
O=C(CSc1nnc(SCc2ccc(Cl)cc2)s1)N/N=C/c1c[nH]c2ccccc12	25	i	i	i	i	32	i
CCN(CCN(C)C)C(=O)C1CCN(S(=O)(=O)c2c(C)noc2/C=C/c2ccccc2F)CC1	i	i	i	i	?	nt	nt
O=C(CSc1n[nH]c(-c2ccncc2)n1)Nc1ccc(Cl)c(Cl)c1	i	i	i	i	i	nt	nt
Cc1ccccc1OCCC(=O)OCC(=O)NC(=O)c1ccccc1	22	i	nt	nt	i	i	i
CC(C)C[C@H](NC(=O)c1[nH]cnc1C(=O)N[C@@H](C)c1ccccc1)C(=O)OCc1ccccc1	18	12	nt	nt	i	i	i
SMILES	PP1 inh	PP5 primary	NS3 helicase inh	DNA FID counter	HIF act	PP1 confirm	PP5 counter
Cc1c(C(=O)O)cccc1-c1ccc(/C=N/n2cnnc2)o1	i	i	i	i	i	nt	nt
COc1cccc(OC)c1C(=O)Nc1ccc(N2CCCC2)cc1	28	i	i	i	i	i	i
COC(=O)c1ccccc1NC1=C/C(=N\S(=O)(=O)c2ccc(C(=O)O)cc2)c2ccccc2C1=O	i	i	i	i	i	nt	nt
CC1=NOC(=O)/C1=C/c1ccc(-c2ccc(Cl)cc2)o1	18	i	i	i	nt	49	i
CN1C(=O)COc2ccc(C(=O)c3oc4ccccc4c3-c3cnc4c(c3)COc3ccccc3-4)cc21	nt	nt	i	i	i	nt	nt
Cc1ccc(S(=O)(=O)CCC(=O)OCC(=O)c2ccc(F)cc2)cc1	31	i	nt	nt	i	i	i
CC1=NN(c2ccccc2)C(=O)/C1=C\C=C1\N(C)c2ccccc2C1(C)C	i	i	i	i	i	nt	nt
N#C/C(=C\c1ccco1)c1nc2ccccc2s1	i	i	i	i	i	nt	nt
O=C(O)C1c2ccccc2C(=O)N(Cc2ccc(F)cc2)C1c1ccncc1 (stereo not given)	i	i	i	i	i	nt	nt
COc1ccc(-n2c(Cn3c(=O)sc4ccccc43)nnc2SCC(=O)N2CCCCC2)cc1	i	i	i	i	nt	nt	nt
NC(=O)CC(NC(=O)c1ccccc1)c1ccc(N2CCN(c3ccc(F)cc3)CC2)c([N+](=O)[O-])c1 (stereo not given)	18	i	i	i	i	i	i
Cc1ccc(S(=O)(=O)Nc2cccc(-c3ccc(N4CCCCCC4)nn3)c2)cc1	18	i	i	i	i	i	i
CCCOc1ccc(C(=O)NC(=S)NNC(=O)c2c(-c3ccccc3)noc2C)cc1	18	i	i	i	i	i	i
CCCCNc1c(-c2ccc(OC)c(SC3CCCCC3)c2)nc2cnccn12	25.7	i	nt	nt	i	16.9	i
Cc1ccc(-n2c(C)cc(C(=O)COC(=O)c3ccc[nH]c3=O)c2C)cc1C	20.8	i	i	i	i	16.2	i
COc1cc(/C=C2\SC(N)=NC2=O)ccc1OCC(=O)Nc1ccc(C)cc1	21	i	i	i	i	18	i
CCOC(=O)Cc1cc(=O)[nH]c(/N=C(\N)Nc2ccc(C)cc2C)n1	i	i	i	i	i	nt	nt
Cc1ccc(Cl)cc1NC(=S)NN	i	i	i	i	i	nt	nt
CCOC(=O)c1ncn2c1[C@@H]1CCNC1C(=O)c1cc(OC)ccc1-2 (stereo not given in full)	i	i	nt	nt	nt	nt	nt
O=[N+]([O-])c1ccc(N2CCN(S(=O)(=O)c3ccccc3)CC2)cc1NCc1cccnc1	i	i	i	i	i	nt	nt
